# In the library only some 2.9% were active in any assay of this set; here they are far more common.
# IMP-1 inh: IMP-1 metallo-beta-lactamase inhibitors, primary screen, biochemical, epi-absorbance readout, Pseudomonas aeruginosa enzyme; AID 1556, 2009; 290,000 compounds, 0.45% hits; purified IMP-1, nitrocefin hydrolysis, epi-absorbance fluorescence; inhibition, % at 5.6 µM;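 active means inhibition above the mean plus 3 SD of all compounds in the same screening run, cut at about 4.5% in these data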
#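 Assay system: purified IMP-1; Quantity: IMP-1 0.2 nM before substrate addition; Medium: HEPES buffer pH 7.1 with ZnSO4 and Brij 35; Incubation: 15 min enzyme–compound preincubation, then 25 min nitrocefin reaction, 25 °C; Signal: fluorescence quenching readout, ex 480/em 530 nm; Controls: DMSO with and without IMP-1; Repeats: singlicate testing.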
# NLRP3 yeast inh: NALP3 inflammasome inhibitors in reconstituted yeast, primary screen, luminescence, uHTS; Yeast reconstituted NLRP3/ASC/caspase-1, beta-gal luminescence, 24 h; 330,000 compounds, 0.39% hits; inhibition, % at 10 µM;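 active means inhibition of 50% or more; inactive means inhibition below 50%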
# PolyA inhibitor: polyadenylation inhibitors in yeast reporter cells, primary screen, luminescence, S. cerevisiae; activity score, % at 12 µM; 300,000 compounds, 0.02% hits; S. cerevisiae SKY197-pL101 polyadenylation reporter, beta-gal luminescence; efflux-impaired pdr1/pdr3 knockout yeast; score 100 = 6 SD above DMSO; AID 1875, 2009;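 active means lowest replicate activity score at least 50, where 100 means six control SD above control mean; inconclusive means lowest score under 50 but half or more replicates reach 50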;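 further: yeast exposed to compound for 9 h at 30 °C; higher score means more reporter readthrough which indicates perturbed polyadenylation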
# VIM-2 inhibitor: VIM-2 metallo-beta-lactamase inhibitors, primary screen, biochemical, epi-absorbance readout, Pseudomonas aeruginosa enzyme | purified VIM-2, nitrocefin hydrolysis, epi-absorbance fluorescence | 290,000 compounds, 0.89% hits | AID 1527, 2009 | inhibition, % at 5.6 µM;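 active means inhibition above the mean of all tested compounds plus 3 SD, cutoff set per screening run, cut at about 7.5% in these data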;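 further: red hydrolysis product quenches plate fluorescence so inhibitors raise well fluorescence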
# NALP1 inh: NALP1 inflammasome inhibitors in reconstituted yeast, colorimetric, S. cerevisiae, triplicate retest | S. cerevisiae NALP1/ASC/caspase-1 growth, X-gal OD620, 72 h | inhibition, % at 10 µM | 280,000 compounds, 0.61% hits | AID 2071, 2009; in the data active means inhibition mostly above about 24%, no sharp cut-off; inactive means mostly below about 32%
# SUMO Mot1 rescue: yeast Mot1-301 growth rescue at high temperature, primary screen, SUMOylation pathway inhibitor project, S. cerevisiae, ATP luminescence, 38.5C; S. cerevisiae Mot1-301 growth rescue; percent above DMSO median, 100 means doubled; growth rescue, % at 18.8 µM; 320,000 compounds, 1% hits;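 active means every valid replicate shows activation above 250% relative to neutral control wells; inactive means the rest, any valid replicate at or below 250%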
# Hits are given with their value; . = inactive; ? = inconclusive; / = no result shown; + = active, no number; ! = not active in a repeat.
SMILES,IMP-1 inh,NLRP3 yeast inh,PolyA inhibitor,VIM-2 inhibitor,NALP1 inh,SUMO Mot1 rescue
CC(C)N(C(=S)Nc1cc(S(=O)(=O)N2CCOCC2)ccc1Cl)c1ccccc1,.,.,.,.,59.3,.
O=C1CCn2nc(-c3ccc(Cl)cc3)cc2N1,.,.,.,.,.,605
CC1CC(C)CN(CC(C)(C)NS(=O)(=O)c2ccc(Cl)cc2)C1 (stereo not drawn),.,.,.,.,.,276.0
Cc1ccc(NC(=O)Nc2ccc3c(c2)CCC3)cc1,.,.,.,.,38,.
O=C(c1ccccc1)N(Cc1ccc(F)cc1)Cc1nc2ccccc2c(=O)[nH]1,.,.,.,.,.,.
O/N=C/c1ccc(-c2ccccc2OC(F)(F)F)o1,.,.,.,.,35.5,.
N#Cc1c(F)cccc1N1CCN(Cc2ccc3c(c2)OCO3)CC1,.,.,.,.,.,.
Cc1cc(O)c(/C=N/Nc2ccc(Cl)cc2)c(=O)o1,.,.,.,.,.,.
Oc1ccc(C23CC4CC(CC(C4)C2)C3)cc1O,.,/,.,.,.,648
O=C(CN1CCN(Cc2ccc(F)cc2Cl)C1=O)NCCc1ccccc1,.,.,.,.,.,.
CC(C)(C)c1ccc(OCCCC(=O)NC2=NCCS2)cc1,.,.,.,.,36,/
CCc1c(C)c2ccc(OCC(=O)N(C)C)c(C)c2oc1=O,.,.,.,9.8,.,.
NC1=CC(=O)c2cccc3cccc1c23,14,.,.,.,.,.
CCC(=O)Nc1nc2ccc(NC(C)=O)cc2s1,6.2,.,.,.,.,.
O=C(O)c1[nH]c2ccc(Cl)cc2c1CC(=O)N1CCN(c2ccccc2)CC1,.,.,.,.,.,.
CC1CN(Cc2cc(=O)n3ccsc3n2)CC(C)O1 (stereo not drawn),.,.,.,.,.,278
COc1ccc(-n2c(SCC(=O)Nc3cccc4ccccc34)nc(O)cc2=O)cc1,.,.,.,.,.,319.8
Cc1ccc(CNC(=O)c2ccc(F)c(S(=O)(=O)N3CCOCC3)c2)cc1,/,.,/,/,/,/
Cc1cc(C)n(-c2ccc(C(=O)NCc3ccc4c(c3)OCO4)cc2)n1,.,.,.,.,.,.
OC1(c2ccc3c(c2)OCO3)CCN(Cc2ccccn2)CC1,.,.,.,.,30,.
O=C(c1ccc(Cl)cc1)c1c[nH]c(C(=O)NNc2ccccc2)c1,.,.,.,.,.,337
COc1ccc(N=Cc2sc(O)c3ccccc23)cc1,8.3,.,.,.,.,.
N#C/C(=C(/O)c1ccc([N+](=O)[O-])o1)c1nc2ccccc2[nH]1,.,.,.,.,/,.
CSc1ccccc1NC(=O)CN(C)CC(=O)c1c(C)[nH]c2ccccc12,/,.,/,/,/,.
CC1(C)S[C@@H]2[C@H](NC(=O)COc3ccccc3)C(=O)N2C1C(=O)OCC1CCCCC1 (stereo partly drawn),/,.,.,/,/,327
SMILES,IMP-1 inh,NLRP3 yeast inh,PolyA inhibitor,VIM-2 inhibitor,NALP1 inh,SUMO Mot1 rescue
Cc1ccc(S(=O)(=O)N2C(=O)CCC2C(=O)NCc2ccco2)cc1 (stereo not drawn),.,.,.,.,40.3,.
CC(C)(C)NC(=O)CCN(/N=C/c1ccccc1F)C1=NS(=O)(=O)c2ccccc21,.,.,.,.,.,312
CCOC(=O)N1CCN(C(=O)CNC(=O)c2ccc(Cl)cc2)CC1,.,.,.,.,.,.
CCCCN(C(=O)/C=C/c1ccc(OC)cc1)C1CCS(=O)(=O)C1 (stereo not drawn),/,.,.,/,/,.
O=C1CCCCCCC1Sc1ccccc1[N+](=O)[O-] (stereo not drawn),.,.,.,.,.,.
COc1ccccc1CN(C)C(=O)c1ccc2c(c1)NC(=O)CS2,.,.,.,.,.,.
COc1ccc(/C(=C/Nc2cccc(Br)c2)C(C)=O)cc1OC,.,.,.,9.9,.,.
Cn1c(SCc2cccc(C#N)c2)nc2ccccc2c1=O,.,.,.,.,.,.
CCOC(=O)c1c(C)n(C)c2ccc(OCC(O)Cn3c(C)nc4ccccc43)cc12 (stereo not drawn),.,.,.,.,.,.
O=C(OCc1cc([N+](=O)[O-])cc2c1OCOC2)c1ccc2ccccc2n1,.,.,.,.,.,292
COc1ccc2ccccc2c1/C=N/N1C(=O)CSC1=S,22,.,.,.,.,.
O=C(NCc1cccnc1)c1csc2c1CCCC2,.,.,.,.,.,.
CNC(=O)c1cc(C(=O)c2ccc(Cl)cc2)c[nH]1,.,.,.,.,.,.
CCOc1cccc(-c2c(C(=O)N/N=C/c3ccc(Br)cc3)nnn2-c2nonc2N)c1,.,.,.,.,.,.
Nc1nc(SCC(=O)Nc2ccc([N+](=O)[O-])cc2)[nH]c(=O)c1NC(=O)c1ccc(Br)cc1,.,.,.,.,27,.
COc1ccc(S(=O)(=O)N2CCN(c3ncccn3)CC2)cc1,/,.,.,/,/,.
COc1ccc(-c2cc3ccc(OC(C)C(=O)O)cc3oc2=O)cc1 (stereo not drawn),.,.,.,.,.,.
COc1ccc(C(=O)NCc2ccc3c(c2)OCO3)cc1S(=O)(=O)N1CCCC1,/,.,/,/,/,/
COc1ccc(CNC(=O)C2CCC(CNS(=O)(=O)c3ccccc3)CC2)cc1 (stereo not drawn),.,.,.,.,.,.
Cc1cccc(Nc2nc(C)nc3c2oc2ccccc23)c1,.,.,.,.,.,.
O=C(Nc1ccc(-c2csc(Nc3cccc(C(F)(F)F)c3)n2)cc1)c1cc([N+](=O)[O-])cc(C(F)(F)F)c1,/,.,.,/,/,.
COc1cccc(CC2(CO)CCCN(Cc3sc(N4CCCC4)nc3Cl)C2)c1 (stereo not drawn),.,.,.,.,.,.
CC(C(O)c1ccc(O)cc1)N1CCC(Cc2ccccc2)CC1 (stereo not drawn),.,.,.,.,.,332.5!
CC1(C)Cc2nc(-c3ccccc3)nc(SCC(=O)N3CCOCC3)c2CO1,.,.,.,.,.,.
Cc1ccc(CNC(=O)CNC(=O)[C@@H]2Cc3ccccc3CN2)cc1,.,.,.,.,.,.
Cc1ccc(N(C(C)C(=O)Nc2ccc(S(=O)(=O)N3CCOCC3)cc2)S(C)(=O)=O)cc1C (stereo not drawn),.,.,.,.,.,286.4
CCc1cc(=O)oc2cc(C)cc(OC(=O)c3ccco3)c12,.,.,.,11.0,.,.
Cc1ccc(C)c(NC(=O)Cn2c([N+](=O)[O-])cnc2C)c1,.,.,.,.,.,.
Cc1nn(C)cc1CN(C)S(=O)(=O)c1cccc([N+](=O)[O-])c1,.,.,.,.,.,550

# Assay outcomes (PubChem)
